HDAC3 inh: inhibitors of human histone deacetylase 3 | O15379 | recombinant HDAC3, fluorogenic peptide/trypsin coupled, fluorescence | inhibition, % at 8.3 µM | 0.15% of 320,000 active | AID 2718; in the data active = inhibition above about 26%, passing the limit was not always enough; inconclusive = no clear call, values can overlap the other calls
Yeast superoxide: lowers age-related superoxide in aged yeast cells; superoxide response (% of plate mean), % at 10 µM; 0.18% of 330,000 active; S. cerevisiae aged cells, superoxide DHE fluorescence; hits give low values;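 active = superoxide response under a set limit, about three screen SD below normal, cut at about 65% in these data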;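 also: yeast aged for seven days with compound at 30 °C before DHE staining; 100% = average MFI of all compound-treated wells on the plate with controls excluded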
Efflux pump mplx: inhibitors of Candida antifungal efflux pumps expressed in yeast; S. cerevisiae Candida pump triplex, Nile Red efflux; inhibition, % at 10 µM; 0.44% of 330,000 active;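 active = plate passing quality check with inhibition over a set limit, or well fluorescence over plate mean plus 4 SD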;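 also: Nile Red retained in pooled yeast measured as flow cytometry median fluorescence; 0% = buffer negative control and 100% = Enniatin B positive control; higher means more Nile Red kept so more efflux inhibition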
IDE cell activ: boosts human insulin-degrading enzyme activity in HEK cells. FAbeta-B cleavage, fluorescence polarization; 0% vehicle, 100% cell-free pure enzyme wells. AID 493087. 0.073% of 340,000 active. activation, % at 5.96 µM. P14735;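 active = activation above the mean of all tested compounds plus 3 SD, set per screening campaign, cut at about 17% in these data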
Tb MetRS inh: blocks T. brucei methionyl-tRNA synthetase activity; AID 624268; 0.4% of 360,000 active; inhibition, % at 11.9 µM; purified T. brucei MetRS, ATP depletion, Kinase-Glo luminescence;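 active = inhibition above a per-plate cutoff of the control wells' mean inhibition plus 3 SD, cut at about 5.5% in these data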;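 also: 0% = DMSO wells median and 100% = median of wells with control inhibitor compound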
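technique = Kinase-Glo luminescence, ATP depletion format | system = purified MetRS (methionyl-tRNA synthetase) enzyme from Trypanosoma brucei | timing = 15 min preincubation, 2 h reaction, all 25 °C | evaluation = percent inhibition versus plate control medians | dosing = single dose, 11.9 µM final nominal, 0.9% final DMSO | also added = substrates ATP, L-methionine and bulk Escherichia coli tRNA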
IDE cell inh: inhibitors of human insulin-degrading enzyme in cells. 0.41% of 320,000 active. inhibition, % at 5.59 µM. AID 434962. P14735. HEK cells, FAbetaB cleavage, fluorescence polarization;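 active = percent inhibition above the average of all tested compounds plus 3 SD, set per screening campaign, cut at about 16% in these data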;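 also: IDE supplied by intact live HEK cells; FP after avidin binding of uncleaved biotin substrate so inhibition keeps polarization high; 0% = DMSO wells and 100% = 60 µM reference IDE inhibitor Ii1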
An asterisk follows results filed as active; ? = inconclusive; nt = no result shown. Most compounds without a hit are left out; they make up all but 1.4% or so of the library.

SMILES	HDAC3 inh	Yeast superoxide	Efflux pump mplx	IDE cell activ	Tb MetRS inh	IDE cell inh
CC[C@@H](C)[C@H](CNC)NC[C@@H](Cc1cccc2ccccc12)NCCc1cccc(C(F)(F)F)c1	10	107	0	29*	0	5
O=c1cc(-c2ccccc2)oc2c1CCCC2	nt	nt	nt	nt	-1	nt
O=C1/C(=C/C=C/c2ccco2)SC(=S)N1NS(=O)(=O)c1ccccc1	4	101	1.5*	-5	1	2
C=CC[C@H](CC(=O)N(CCO)Cc1ccccc1)C(=O)N[C@H](COC(=O)[C@@H](CC=C)CC(=O)OC(C)(C)C)Cc1ccccc1	30*	109	0	-5	0	3
CCOCCCNC(=S)N(CCN(C)C)Cc1cc2cc3c(cc2[nH]c1=O)OCCO3	35*	119	0	2	2	7
COc1ccc(C2CC(C(F)(F)F)n3nc(C(=O)O)c(Cl)c3N2)cc1OC (stereo unspecified)	-5	106	0	18*	-2	-2
CN(C)CCCN1C(=O)c2cccc3c(Br)ccc(c23)C1=O	-1	95	0	-5	0	-2
FC(F)(F)c1cc(CCN2CCNC[C@H]2Cc2cccc3ccccc23)cc(C(F)(F)F)c1	32*	102	0	20*	0	4
CCC(CC)C1=NN2C(=N)/C(=C/c3ccc(OC(=O)c4ccco4)cc3)C(=O)N=C2S1	32*	124	0	-4	0	2
Cc1ccc(NC(=O)C2C3C=CC4(CN(Cc5cccnc5)C(=O)C24)O3)cc1 (stereo unspecified)	6	103	0	18*	0	8
CC(=O)C1=C(O)C(CSCc2ccccc2)N(C)C1=O (stereo unspecified)	nt	nt	nt	3	-1	nt
COc1ccc(N=Cc2nc(-c3ccccc3)oc2OC(C)=O)cc1	38*	98	0	-3	0	1
COc1ccc(/C=N/n2c(=O)[nH]c3c([nH]c4ccc(Cl)cc43)c2=O)cc1CN1CCCCC1	nt	96	0	5	4	-4
N#C/C(=C/c1ccc(N2CCOCC2)o1)C(=O)Nc1ccccc1	nt	nt	nt	-98	-1	nt
O=C(c1cc([N+](=O)[O-])ccc1N1CCOCC1)N1CCN(c2ccc([N+](=O)[O-])cc2)CC1	6	108	0	30*	0	-15
COc1ccc2[nH]c(C)cc(=O)c2c1	-17	98	0	6	1	-1
Cc1cnc(CNC(=O)c2ccc3oc(Cc4ccc(Cl)cc4)nc3c2)cn1	-4	89	0	3	-1	-8
COc1ccccc1NC(=S)NNC(=O)c1ccccc1Br	-1	98	0	5	-1	-2
COc1ccc(Cn2c(SCc3cc(C)ccc3C)nc3cc(OC)c(OC)cc3c2=N)cc1	4	103	0	27*	-1	1
Cc1nc2ccc(C(C(F)(F)F)(C(F)(F)F)C(F)(F)F)cc2[nH]1	32*	88	0	1	0	-1
Cn1cccc1/C=N/n1c(-c2ccc(C(C)(C)C)cc2)n[nH]c1=S	29*	94	0	-5	-1	0
CC1(C)CC(=O)C/C(=N\NC(=O)Cc2ccccc2)C1	0	92	0	4	-1	5
Nc1sccc1C(=O)NCCN1CCOCC1	nt	nt	nt	nt	-1	nt
O=C(COc1ccc(Cl)cc1Cl)Nc1c(-c2cccs2)nc2ccccn12	3	119	0	3	1	3
COC(=O)[C@@]12C[C@@H](CC(=O)N3CCN(C(=O)C4CC4)CC3)C(=O)N(CCc3ccc(OC)c(OC)c3)C1=CCC(C)(C)C2	nt	nt	nt	nt	-1	nt
CCOC(=O)c1ccccc1NC(=O)C1CC(=O)N(C(C)(C)C)C1 (stereo unspecified)	-1	105	0	2	0	2
CC(C)n1nc(C(=O)Nc2nnc(C3CC3)s2)c2ccccc2c1=O	1	99	0	7	0	1
C/C=C/C=C/C(=O)N1CC2(CC(c3cccc(NC(=O)CCCCC)c3)=NO2)C[C@H]1C(N)=O (stereo partly specified)	61*	104	0	-2	0	-4
COc1ccc(N2CSC3=C(C#N)C(c4cc(OC)ccc4OC)CC(=O)N3C2)c(OC)c1 (stereo unspecified)	42*	98	0	-17	1	11
O=C(Nc1nc2c(Br)cccc2s1)C1CC1	46*	73	0	2	1	4
